Active and inactive are the calls of the source. The rule behind the calls is not given here.
Tests used:
[1] = tested on: A-431; experiment: Antagonist activity at LPA receptor in human A431 cells assessed as inhibition of LPA-induced intracellular calcium mobilization at 10 uM by Fluo-3 AM-staining based FLIPR assay; assay type: cell-based
Method in brief: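 A431 human epithelial carcinoma cells, which express LPA1–3 receptor mRNAs, were tested with the test compound at a single concentration of 10 μM against a single concentration of 1-oleoyl LPA. The read-out was inhibition of LPA-induced intracellular calcium release.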

[2] = molecular target: Lysophosphatidic acid receptor 1 (Homo sapiens, UniProt Q92633); experiment: Competitive antagonist activity at human LPA1 receptor overexpressed in CHO cells assessed as inhibition of LPA-induced [35S]GTPgammaS binding by liquid scintillation counting; assay type: functional, cell-based
Method in brief: (§1)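 GTP[γ-³⁵S] binding was measured in membrane fractions containing hLPA1 or hLPA3 from over-expressing CHO cells. LPA concentration-effect curves were run at increasing antagonist concentrations, and Schild analysis was derived from these curves.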

[3] = molecular target: T1, Lysophosphatidic acid receptor 3 (Homo sapiens, UniProt Q9UBY5); experiment: (§2) Competitive antagonist activity at N-terminal 3XHA-tagged human LPA3 receptor overexpressed in CHO cells assessed as inhibition of LPA-induced [35S]GTPgammaS binding by liquid scintillation counting; assay type: functional, cell-based; method in brief: as §1
T1 sequence (Q9UBY5 whole entry): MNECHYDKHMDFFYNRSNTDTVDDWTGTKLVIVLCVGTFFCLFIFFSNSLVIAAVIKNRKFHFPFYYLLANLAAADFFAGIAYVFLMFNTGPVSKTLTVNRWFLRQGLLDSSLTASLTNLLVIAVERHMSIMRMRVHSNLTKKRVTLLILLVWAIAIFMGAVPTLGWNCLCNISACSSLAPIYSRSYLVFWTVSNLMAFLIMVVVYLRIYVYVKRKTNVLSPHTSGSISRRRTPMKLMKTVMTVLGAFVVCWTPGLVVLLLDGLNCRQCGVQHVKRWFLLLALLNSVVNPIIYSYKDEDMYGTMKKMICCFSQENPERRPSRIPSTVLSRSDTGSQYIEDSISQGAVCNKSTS

[4] = molecular target: T2, Lysophosphatidic acid receptor 3 (Homo sapiens) (UniProt Q9UBY5); experiment: as §2; assay type: functional, cell-based; method in brief: as §1
T2 sequence (whole entry): T1 sequence (Q9UBY5 whole entry)

[5] = molecular target: Lysophosphatidic acid receptor 1/lysophosphatidic acid receptor 3 (Rattus norvegicus, UniProt Q8K5E0+P61794); experiment: Antagonist activity at LPAR1/LPAR3 in rat glioma C62B cells assessed as inhibition of LPA-induced reduction in isoproterenol-stimulated [3H]cAMP accumulation by liquid scintillation counting; assay type: functional, cell-based
Method in brief: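 C62B cells were grown to confluence and labelled with [³H]adenine for 1 h to label ATP pools. They were then stimulated for 2 min with isoproterenol (10 μM), with or without 18:1 LPA (100 nM), and with or without antagonist. Antagonist was given at increasing concentrations to obtain dose-response curves of the block of LPA inhibition of cAMP accumulation.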

[6] = molecular target: T3, Lysophosphatidic acid receptor 3 (Rattus norvegicus) (UniProt Q8K5E0); experiment: Antagonist activity at LPAR3 in rat glioma C62B cells assessed as inhibition of LPA3 agonist-induced reduction in isoproterenol-stimulated [3H]cAMP accumulation by liquid scintillation counting; assay type: functional, cell-based
T3 sequence (whole entry): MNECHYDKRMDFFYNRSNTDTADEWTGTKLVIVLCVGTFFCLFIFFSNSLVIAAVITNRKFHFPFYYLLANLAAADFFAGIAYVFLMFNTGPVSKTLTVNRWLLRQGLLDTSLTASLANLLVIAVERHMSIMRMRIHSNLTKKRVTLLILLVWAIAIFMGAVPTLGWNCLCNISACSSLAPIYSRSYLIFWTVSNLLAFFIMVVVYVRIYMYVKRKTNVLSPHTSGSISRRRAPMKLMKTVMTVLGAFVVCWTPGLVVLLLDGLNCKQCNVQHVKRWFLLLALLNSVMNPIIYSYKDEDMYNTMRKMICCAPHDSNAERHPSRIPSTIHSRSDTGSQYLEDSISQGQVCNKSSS

[7] = Half life in Wistar rat at 20 mg/kg, iv by LC-MS/MS analysis; assay type: ADME, organism-based; design: dose 20 mg/kg, route intravenous; settings: in vivo
[8] = molecular target: Lysophosphatidic acid receptor 2 (Homo sapiens) (UniProt Q9HBW0); experiment: Antagonist activity at LPAR2 receptor (unknown origin) assessed as inhibition of LPA-induced [35S]GTPgammaS binding by liquid scintillation counting; assay type: functional
Chain of Lysophosphatidic acid receptor 2 (Homo sapiens) (Q9HBW0 whole entry): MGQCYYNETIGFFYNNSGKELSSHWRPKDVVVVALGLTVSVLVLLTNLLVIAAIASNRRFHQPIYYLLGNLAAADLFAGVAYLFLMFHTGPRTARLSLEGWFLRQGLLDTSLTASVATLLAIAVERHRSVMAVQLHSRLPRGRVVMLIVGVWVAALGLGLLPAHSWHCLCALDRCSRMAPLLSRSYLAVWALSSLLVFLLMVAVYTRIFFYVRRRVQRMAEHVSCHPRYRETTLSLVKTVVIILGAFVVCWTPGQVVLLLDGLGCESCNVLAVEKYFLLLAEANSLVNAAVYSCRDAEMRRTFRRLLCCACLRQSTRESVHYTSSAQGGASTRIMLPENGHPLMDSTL

Chain of Lysophosphatidic acid receptor 1 (Q92633 whole entry): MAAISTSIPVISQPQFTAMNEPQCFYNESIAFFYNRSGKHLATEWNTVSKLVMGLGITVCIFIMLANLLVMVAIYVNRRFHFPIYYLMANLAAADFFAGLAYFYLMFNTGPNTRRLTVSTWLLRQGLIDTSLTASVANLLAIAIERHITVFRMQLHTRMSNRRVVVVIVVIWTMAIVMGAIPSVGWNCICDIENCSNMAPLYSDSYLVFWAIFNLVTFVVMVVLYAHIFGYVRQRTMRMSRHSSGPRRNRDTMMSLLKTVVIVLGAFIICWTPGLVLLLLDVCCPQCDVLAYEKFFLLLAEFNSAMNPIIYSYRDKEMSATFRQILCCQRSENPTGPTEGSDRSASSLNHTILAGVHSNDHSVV

Row | Ki [2] [nM] | Ki [3] [nM] | inhibition [2] | inhibition [4] | Structure (SMILES) | inhibition [1] | also measured
1 | – | – | – | – | CCCCCCCCCCCCCCCC(=O)N[C@H](Cc1ccc(OCc2cc(OCC(F)(F)F)ccn2)cc1)CC(F)P(=O)(O)O (stereo not given in full) | Active | –
2 | – | – | – | – | CCCCCCCCCCCCCCCC(=O)N[C@@H](/C=C(\F)P(=O)(O)O)Cc1ccc(OCc2cc(OCC(F)(F)F)ccn2)cc1 | Active | –
3 | 84 | 48 | – | – | CCCCCCCCCCCCCCCCCC(=O)N[C@@H](COP(=O)(O)O)Cc1ccc(OCc2cc(OCC(F)(F)F)ccn2)cc1 | – | –
4 | – | – | Active | Active | Cc1noc(-c2ccc(CSCCC(=O)O)cc2)c1NC(=O)OC(C)c1ccccc1Cl (stereo not given) | – | –
5 | 143 | 512 | Dose-dependent effect | Dose-dependent effect | CCCCCCCCCCCCCCCC(=O)N[C@@H](/C=C/P(=O)(O)O)Cc1ccc(OCc2cc(OCC(F)(F)F)ccn2)cc1 | Active | Ki [5]: 11 nM; inhibition [6]: Dose-dependent effect; half-life [7]: 1.5 h; inhibition [8]: inactive
